Test results from ChEMBL document CHEMBL3351505, “Ultrasound-assisted synthesis of novel 1,2,3-triazoles coupled diaryl sulfone moieties by the CuAAC reaction, and biological evaluation of them as antioxidant and antimicrobial agents” (Eur J Med Chem, 2014).
Converted amounts (≈) assume the structure as drawn. The source made the active and inactive calls. The rule behind the calls is not given here.

Key:
Escherichia coli [1] = assay: Antibacterial activity against Escherichia coli ATCC 25922 after 24 hrs by two fold serial dilution method; assay type: functional
Pseudomonas aeruginosa [2] = assay: Antibacterial activity against Pseudomonas aeruginosa ATCC 27953 after 24 hrs by two fold serial dilution method; assay type: functional
Escherichia coli [3] = assay: Antibacterial activity against Escherichia coli ATCC 25922 using 100 uL of test compound after 24 hrs by agar well diffusion method; assay type: functional
Outline: (§1)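 Agar well diffusion. Nutrient agar was spread with bacterial suspension at 1×10⁸ CFU/mL, and 10 mm wells were cut. Wells were loaded with compound solution made at 200 mg per 1 mL DMSO. Plates were incubated 24 h at 37 °C and inhibition zones were measured. DMSO served as the negative control.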

Bacillus subtilis [4] = assay: Antibacterial activity against Bacillus subtilis ATCC 6633 after 24 hrs by two fold serial dilution method; assay type: functional
Micrococcus luteus [5] = assay: Antibacterial activity against Sarcina lutea after 24 hrs by two fold serial dilution method; assay type: functional
Aspergillus niger [6] = assay: Antifungal activity against Aspergillus niger after 48 hrs by two fold serial dilution method; assay type: functional
Outline: (§2)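 Two-fold serial broth dilution in a suitable broth, run only on compounds giving inhibition zones of at least 16 mm. Final concentrations were […]. Each 5 mL received 0.1 mL inoculum and was incubated 48 h at 28 °C. MIC was the lowest concentration without growth.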

Saccharomyces cerevisiae [7] = assay: Antifungal activity against Saccharomyces cerevisiae using 100 uL of test compound after 48 hrs by agar well diffusion method; assay type: functional
Outline: (§3)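 Agar well diffusion. Sabouraud dextrose agar was spread with yeast or fungal suspension at 1×10⁶ CFU/mL, and 10 mm wells were cut. Wells were loaded with compound solution made at 200 mg per 1 mL DMSO. Plates were incubated 48 h at 28 °C and inhibition zones were measured. DMSO served as the negative control.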

Klebsiella pneumoniae [8] = assay: Antibacterial activity against Klebsiella pneumoniae ATCC 13883 after 24 hrs by two fold serial dilution method; assay type: functional
Pseudomonas aeruginosa [9] = assay: Antibacterial activity against Pseudomonas aeruginosa ATCC 27953 using 100 uL of test compound after 24 hrs by agar well diffusion method; assay type: functional; outline: as §1
Aspergillus niger [10] = assay: Antifungal activity against Aspergillus niger using 100 uL of test compound after 48 hrs by agar well diffusion method; assay type: functional; outline: as §3
[11] = Antioxidant activity assessed as DPPH free radical scavenging activity by spectrophotometric assay; assay type: physicochemical
Outline: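 Sample solutions at several concentrations were added to 0.004% DPPH in methanol and incubated 60 min in the dark. Absorbance was read at 517 nm against a blank. Inhibition % = (A_blank − A_sample)/A_blank × 100, where the control contained all reagents except the test compound.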

Klebsiella pneumoniae [12] = assay: Antibacterial activity against Klebsiella pneumoniae ATCC 13883 using 100 uL of test compound after 24 hrs by agar well diffusion method; assay type: functional; outline: as §1
Candida albicans [13] = assay: Antifungal activity against Candida albicans NRRL Y-477 after 48 hrs by two fold serial dilution method; assay type: functional; outline: as §2
Candida albicans [14] = assay: Antifungal activity against Candida albicans NRRL Y-477 using 100 uL of test compound after 48 hrs by agar well diffusion method; assay type: functional; outline: as §3
Priestia megaterium [15] = assay: Antibacterial activity against Bacillus megaterium ATCC 9885 using 100 uL of test compound after 24 hrs by agar well diffusion method; assay type: functional; outline: as §1
Staphylococcus aureus [16] = assay: Antibacterial activity against Staphylococcus aureus ATCC 29213 using 100 uL of test compound after 24 hrs by agar well diffusion method; assay type: functional; outline: as §1
Priestia megaterium [17] = assay: Antibacterial activity against Bacillus megaterium ATCC 9885 after 24 hrs by two fold serial dilution method; assay type: functional
Staphylococcus aureus [18] = assay: Antibacterial activity against Staphylococcus aureus ATCC 29213 after 24 hrs by two fold serial dilution method; assay type: functional
Bacillus subtilis [19] = assay: Antibacterial activity against Bacillus subtilis ATCC 6633 using 100 uL of test compound after 24 hrs by agar well diffusion method; assay type: functional; outline: as §1
Saccharomyces cerevisiae [20] = assay: Antifungal activity against Saccharomyces cerevisiae after 48 hrs by two fold serial dilution method; assay type: functional; outline: as §2
Micrococcus luteus [21] = assay: Antibacterial activity against Sarcina lutea using 100 uL of test compound after 24 hrs by agar well diffusion method; assay type: functional; outline: as §1

| Structure (SMILES) | MIC (Pseudomonas aeruginosa [2]) | diameter of the inhibition zone (DIZ) (Escherichia coli [3]) | MIC (Micrococcus luteus [5]) | MIC (Aspergillus niger [6]) | diameter of the inhibition zone (DIZ) (Saccharomyces cerevisiae [7]) | diameter of the inhibition zone (DIZ) (Pseudomonas aeruginosa [9]) | diameter of the inhibition zone (DIZ) (Aspergillus niger [10]) | IC50 [11] | diameter of the inhibition zone (DIZ) (Klebsiella pneumoniae [12]) | MIC (Candida albicans [13]) | diameter of the inhibition zone (DIZ) (Candida albicans [14]) | diameter of the inhibition zone (DIZ) (Priestia megaterium [15]) | diameter of the inhibition zone (DIZ) (Staphylococcus aureus [16]) | MIC (Staphylococcus aureus [18]; ATCC 29213, 24 h) | diameter of the inhibition zone (DIZ) (Bacillus subtilis [19]) | MIC (Saccharomyces cerevisiae [20]) | diameter of the inhibition zone (DIZ) (Micrococcus luteus [21]) | MIC (Escherichia coli [1]; ATCC 25922, 24 h) | MIC (Klebsiella pneumoniae [8]; ATCC 13883, 24 h) | MIC (Priestia megaterium [17]; ATCC 9885, 24 h) | other results |
| --- | --- | --- | --- | --- | --- | --- | --- | --- | --- | --- | --- | --- | --- | --- | --- | --- | --- | --- | --- | --- | --- |
| O=C(Cn1cc(COC(Cc2cn(CC(=O)c3ccc(S(=O)(=O)c4ccccc4)cc3)nn2)c2ccc(S(=O)(=O)c3ccccc3)cc2)nn1)c1ccc(S(=O)(=O)c2ccccc2)cc1 (stereo unspecified) | inactive | inactive | 200 µg/mL (≈ 216 µM) | 100 µg/mL (≈ 108 µM) | inactive | 14 mm | 20 mm | 600 µg/mL (≈ 647 µM) | 13 mm | inactive | 14 mm | inactive | 17 mm | 200 µg/mL (≈ 216 µM) | 14 mm | inactive | 19 mm |  |  |  | MIC (Escherichia coli [1]): inactive; MIC (Bacillus subtilis [4]): inactive; MIC (Klebsiella pneumoniae [8]): inactive; MIC (Priestia megaterium [17]): inactive |
| CC(O)(Cc1cn(CC(=O)c2ccc(F)cc2)nn1)c1ccc(S(=O)(=O)c2ccccc2)cc1 (stereo unspecified) | 200 µg/mL (≈ 417 µM) | 19 mm | 200 µg/mL (≈ 417 µM) | 50 µg/mL (≈ 104 µM) | inactive | 22 mm | 32 mm | 425 µg/mL (≈ 886 µM) | 19 mm | inactive | 15 mm | 17 mm | 17 mm | 200 µg/mL (≈ 417 µM) | 19 mm | inactive | 21 mm | 200 µg/mL (≈ 417 µM) | 200 µg/mL (≈ 417 µM) | 200 µg/mL (≈ 417 µM) | MIC (Bacillus subtilis [4]; ATCC 6633, 24 h): 200 µg/mL (≈ 417 µM) |
| CC(Cc1cn(CC(=O)c2ccc(F)cc2)nn1)(OCc1cn(CC(=O)c2ccc(F)cc2)nn1)c1ccc(S(=O)(=O)c2ccccc2)cc1 (stereo unspecified) | 100 µg/mL (≈ 144 µM) | 25 mm | 50 µg/mL (≈ 71.8 µM) | 25 µg/mL (≈ 35.9 µM) | 15 mm | 27 mm | 34 mm | 150 µg/mL (≈ 215 µM) | 26 mm | inactive | inactive | 17 mm | 27 mm | 100 µg/mL (≈ 144 µM) | 15 mm | inactive | 26 mm | 100 µg/mL (≈ 144 µM) | 100 µg/mL (≈ 144 µM) | 200 µg/mL (≈ 287 µM) | MIC (Bacillus subtilis [4]): inactive |
| CC(O)(Cc1cn(Cc2ccccc2)nn1)c1ccc(S(=O)(=O)c2ccccc2)cc1 (stereo unspecified) | 200 µg/mL (≈ 461 µM) | 22 mm | 200 µg/mL (≈ 461 µM) | 25 µg/mL (≈ 57.7 µM) | 16 mm | 23 mm | 32 mm | 600 µg/mL (≈ 1380 µM) | 24 mm |  | 19 mm | 17 mm | 22 mm | 200 µg/mL (≈ 461 µM) | 16 mm | 200 µg/mL (≈ 461 µM) | 23 mm | 200 µg/mL (≈ 461 µM) | 100 µg/mL (≈ 231 µM) | 200 µg/mL (≈ 461 µM) | MIC (Bacillus subtilis [4]; ATCC 6633, 24 h): 200 µg/mL (≈ 461 µM); MIC (Candida albicans [13]; NRRL Y-477, 48 h): 200 µg/mL (≈ 461 µM) |
| CC(Cc1cn(CC(=O)c2ccc(S(=O)(=O)c3ccccc3)cc2)nn1)(OCc1cn(CC(=O)c2ccc(S(=O)(=O)c3ccccc3)cc2)nn1)c1ccc(S(=O)(=O)c2ccccc2)cc1 (stereo unspecified) | 200 µg/mL (≈ 213 µM) | 17 mm | 100 µg/mL (≈ 106 µM) | 25 µg/mL (≈ 26.6 µM) | 14 mm | 19 mm | 34 mm | 600 µg/mL (≈ 638 µM) | 19 mm | inactive | 15 mm | 22 mm | 14 mm |  | 14 mm | inactive | 25 mm | 200 µg/mL (≈ 213 µM) | 200 µg/mL (≈ 213 µM) | 200 µg/mL (≈ 213 µM) | MIC (Bacillus subtilis [4]): inactive; MIC (Staphylococcus aureus [18]): inactive |
| O=C(Cn1cc(COC(Cc2cn(CC(=O)c3ccc(F)cc3)nn2)c2ccc(S(=O)(=O)c3ccccc3)cc2)nn1)c1ccc(F)cc1 (stereo unspecified) | inactive | 14 mm | 200 µg/mL (≈ 293 µM) | 50 µg/mL (≈ 73.2 µM) | 19 mm | 15 mm | 32 mm | 275 µg/mL (≈ 403 µM) | 16 mm |  | 22 mm | 17 mm | 26 mm | 100 µg/mL (≈ 146 µM) | 19 mm | 200 µg/mL (≈ 293 µM) | 20 mm |  | 200 µg/mL (≈ 293 µM) | 200 µg/mL (≈ 293 µM) | MIC (Escherichia coli [1]): inactive; MIC (Bacillus subtilis [4]; ATCC 6633, 24 h): 200 µg/mL (≈ 293 µM); MIC (Candida albicans [13]; NRRL Y-477, 48 h): 200 µg/mL (≈ 293 µM) |
